Measurements: ChEMBL document CHEMBL4765349, “Design, synthesis and biological evaluation of novel N-sulfonylamidine-based derivatives as c-Met inhibitors via Cu-catalyzed three-component reaction” (Eur J Med Chem, 2020)

Tests used:
[1] = tested on: A549; assay: cells; conditions: Homo sapiens, A549, 72 h
[2] = tested on: HT-29; assay: cells; conditions: Homo sapiens, HT-29, 72 h
[3] = tested on: MKN-45; assay: Cytotoxicity against human MKN-45 cells assessed as inhibition of cell proliferation measured after 72 hrs by MTT assay; format: functional, cell-based; conditions: MKN-45, 72 h
[4] = tested on: MDA-MB-231; assay: Cytotoxicity against human MDA-MB-231 cells assessed as inhibition of cell proliferation measured after 72 hrs by MTT assay; format: functional, cell-based; conditions: MDA-MB-231, 72 h
[5] = tested on: A549; assay: Induction of apoptosis in human A549 cells assessed as late apoptosis at 1 uM measured after 12 hrs by Annexin V-FITC/ Propidium iodide stain based flow cytometry assay relative to control; format: functional
In short: (§1)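 Cells double-stained with FITC-annexin V and propidium iodide, then flow cytometry gave the percentages of early and late apoptotic cells.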

[6] = tested on: A549; assay: Induction of apoptosis in human A549 cells assessed as early apoptosis at 1 uM measured after 12 hrs by Annexin V-FITC/ Propidium iodide stain based flow cytometry assay relative to control; format: functional
In short: as §1

Compound `CCCCC/C(=N\S(=O)(=O)Cc1ccccc1)Nc1ccc(Oc2ncnc3cc(OC)c(OC)cc23)c(F)c1` has an IC50 [1] of 27.1 µM and an IC50 [2] of 30.5 µM.
`CCCCOc1cc2nccc(Oc3ccc(N/C(CCOC)=N/S(=O)(=O)Cc4ccc(Cl)c(Cl)c4)cc3F)c2cc1OC` gave an IC50 [1] of 3.53 µM, an IC50 [2] of 4.05 µM and an IC50 [3] of 4.36 µM. It also gave an IC50 [4] of 7.19 µM.
For `COCC/C(=N\S(=O)(=O)Cc1ccccc1C)Nc1ccc(Oc2ccnc3cc(OC)c(OC)cc23)c(F)c1`, the IC50 [1] was 4.15 µM, the IC50 [2] was 4.85 µM and the IC50 [3] was 5.16 µM. It also gave an IC50 [4] of 8.19 µM.
Compound `CCCCC/C(=N\S(=O)(=O)Cc1ccc(F)cc1)Nc1ccc(Oc2ccnc3ccsc23)c(F)c1` has an IC50 [1] of 6.23 µM, an IC50 [2] of 7.06 µM and an IC50 [3] of 9.17 µM. The IC50 [4] was 14.6 µM.
With `COCC/C(=N\S(=O)(=O)Cc1ccc(Cl)cc1)Nc1ccc(Oc2ccnc3cc(OCCCN4CCC(C)CC4)c(OC)cc23)c(F)c1` the IC50 [1] was 0.38 µM, the IC50 [2] was 0.55 µM and the IC50 [3] was 0.76 µM. For the same compound, the IC50 [4] was 1.56 µM.
For `COCC/C(=N\S(=O)(=O)Cc1ccc(Cl)c(Cl)c1)Nc1ccc(Oc2ccnc3cc(OCCCN4CCCCC4)c(OC)cc23)c(F)c1`, the IC50 [1] was 0.67 µM, the IC50 [2] was 0.78 µM and the IC50 [3] was 0.88 µM. It also gave an IC50 [4] of 0.93 µM.
Compound `COc1cc2nccc(Oc3ccc(N/C(Cc4cccnc4)=N\S(=O)(=O)Cc4ccccc4)cc3F)c2cc1OC` has an IC50 [1] of 18.1 µM, an IC50 [2] of 20.6 µM and an IC50 [3] of 22.9 µM. The IC50 [4] was 28.3 µM.
With `COCC/C(=N\S(=O)(=O)Cc1ccc(Cl)c(Cl)c1)Nc1ccc(Oc2ccnc3cc(OCCCN4CCN(C)CC4)c(OC)cc23)c(F)c1` the IC50 [1] was 0.61 µM, the IC50 [2] was 0.74 µM and the IC50 [3] was 0.82 µM. For the same compound, the IC50 [4] was 1.35 µM.
`COCC/C(=N\S(=O)(=O)Cc1ccc(C)cc1)Nc1ccc(Oc2ccnc3cc(OC)c(OC)cc23)c(F)c1` was tested, and the IC50 [1] was 8.02 µM, the IC50 [2] was 8.74 µM and the IC50 [3] was 9.75 µM. For the same compound, the IC50 [4] was 13.7 µM.
In the case of `COCC/C(=N\S(=O)(=O)Cc1ccccc1F)Nc1ccc(Oc2ccnc3cc(OC)c(OC)cc23)c(F)c1`, the IC50 [1] is reported as 2.85 µM, the IC50 [2] is reported as 3.16 µM and the IC50 [3] is reported as 3.26 µM. For the same compound, the IC50 [4] was 5.67 µM.
Compound `COc1cc2nccc(Oc3ccc(N/C(CC4CCCCC4)=N\S(=O)(=O)Cc4ccc(F)cc4)cc3F)c2cc1OC` has an IC50 [1] of 9.43 µM, an IC50 [2] of 10.3 µM and an IC50 [3] of 15.2 µM. For the same compound, the IC50 [4] was 19.7 µM.
For `COCC/C(=N\S(=O)(=O)Cc1ccc(F)cc1)Nc1ccc(Oc2ccnc3cc(OC)c(OC)cc23)c(F)c1`, the IC50 [1] was 1.42 µM, the IC50 [2] was 1.68 µM and the IC50 [3] was 2.15 µM. It also gave an IC50 [4] of 4.24 µM.
`COCC/C(=N\S(=O)(=O)Cc1ccc(C(F)(F)F)cc1)Nc1ccc(Oc2ccnc3cc(OC)c(OC)cc23)c(F)c1` was tested, and the IC50 [1] was 11.3 µM, the IC50 [2] was 13.2 µM and the IC50 [3] was 15.3 µM. The IC50 [4] was 20.4 µM.
In the case of `COCC/C(=N\S(=O)(=O)Cc1ccc(Cl)cc1)Nc1ccc(Oc2ccnc3cc(OCCCN4CCCCC4)c(OC)cc23)c(F)c1`, the IC50 [1] is reported as 0.35 µM, the IC50 [2] is reported as 0.41 µM and the IC50 [3] is reported as 0.65 µM. The IC50 [4] was 1.12 µM.
`COCC/C(=N\S(=O)(=O)Cc1ccc(Cl)c(Cl)c1)Nc1ccc(Oc2ccnc3cc(OC)c(OC)cc23)c(F)c1` showed an IC50 [1] of 0.71 µM, an IC50 [2] of 0.88 µM and an IC50 [3] of 1.16 µM. For the same compound, the IC50 [4] was 3.32 µM.
Compound `COc1cc2nccc(Oc3ccc(N/C(Cc4cccnc4)=N\S(=O)(=O)Cc4ccc(F)cc4)cc3F)c2cc1OC` has an IC50 [1] of 13.2 µM, an IC50 [2] of 15.5 µM and an IC50 [3] of 18.6 µM. For the same compound, the IC50 [4] was 22.3 µM.
`CCCCC/C(=N\S(=O)(=O)Cc1ccccc1)Nc1ccc(Oc2ncnc3ccsc23)c(F)c1` showed an IC50 [1] of 17.3 µM, an IC50 [2] of 18.6 µM and an IC50 [3] of 21.9 µM. It also gave an IC50 [4] of 25.6 µM.
`CCCCC/C(=N\S(=O)(=O)Cc1ccccc1)Nc1ccc(Oc2ccnc3ccsc23)c(F)c1` was tested, and the IC50 [1] was 8.68 µM, the IC50 [2] was 9.63 µM and the IC50 [3] was 11.5 µM. It also gave an IC50 [4] of 15.3 µM.
`COCC/C(=N\S(=O)(=O)Cc1ccc(Cl)cc1)Nc1ccc(Oc2ccnc3cc(OCCCN4CCN(C)CC4)c(OC)cc23)c(F)c1` gave an IC50 [1] of 0.32 µM, an IC50 [2] of 0.36 µM and an IC50 [3] of 0.61 µM. It also gave an IC50 [4] of 1.24 µM.
`COCC/C(=N\S(=O)(=O)Cc1ccc(Cl)c(Cl)c1)Nc1ccc(Oc2ccnc3cc(OCCCN4CCOCC4)c(OC)cc23)c(F)c1` gave an IC50 [1] of 0.47 µM, an IC50 [2] of 0.59 µM and an IC50 [3] of 0.72 µM. The IC50 [4] was 1.04 µM.
`COc1cc2nccc(Oc3ccc(N/C(Cc4ccccc4)=N\S(=O)(=O)Cc4ccccc4)cc3F)c2cc1OC` showed an IC50 [1] of 28.4 µM, an IC50 [2] of 32.6 µM and an IC50 [3] of 26.3 µM.
Work on `COc1cc2c(Oc3ccc(NC(=O)C4(C(=O)Nc5ccc(F)cc5)CC4)cc3F)ccnc2cc1OCCCN1CCOCC1` [FORETINIB] yielded an Activity [5] of 22.9% and an Activity [6] of 11.25%.
`COCC/C(=N\S(=O)(=O)Cc1ccccc1)Nc1ccc(Oc2ccnc3cc(OC)c(OC)cc23)c(F)c1` showed an IC50 [1] of 3.14 µM, an IC50 [2] of 3.52 µM and an IC50 [3] of 4.05 µM. The IC50 [4] was 6.64 µM.
`CCCCC/C(=N\S(=O)(=O)Cc1ccc(F)cc1)Nc1ccc(Oc2ccnc3cc(OC)c(OC)cc23)c(F)c1` gave an IC50 [1] of 4.6 µM, an IC50 [2] of 5.18 µM and an IC50 [3] of 5.54 µM. The IC50 [4] was 9.04 µM.
For `CCCCC/C(=N\S(=O)(=O)Cc1ccccc1)Nc1ccc(Oc2ccnc3cc(OC)c(OC)cc23)c(F)c1`, the IC50 [1] was 7.55 µM, the IC50 [2] was 8.26 µM and the IC50 [3] was 9.28 µM. It also gave an IC50 [4] of 12.8 µM.
With `COCC/C(=N\S(=O)(=O)Cc1cccc(C)c1)Nc1ccc(Oc2ccnc3cc(OC)c(OC)cc23)c(F)c1` the IC50 [1] was 7.54 µM, the IC50 [2] was 8.02 µM and the IC50 [3] was 9.15 µM. For the same compound, the IC50 [4] was 13.1 µM.
In the case of `COCC/C(=N\S(=O)(=O)Cc1ccc(Br)cc1)Nc1ccc(Oc2ccnc3cc(OC)c(OC)cc23)c(F)c1`, the IC50 [1] is reported as 7.14 µM, the IC50 [2] is reported as 8.03 µM and the IC50 [3] is reported as 11.3 µM. The IC50 [4] was 12.1 µM.
Compound `COc1cc2nccc(Oc3ccc(N/C(Cc4ccccc4)=N\S(=O)(=O)Cc4ccc(F)cc4)cc3F)c2cc1OC` has an IC50 [1] of 20.4 µM, an IC50 [2] of 23.7 µM and an IC50 [4] of 32.5 µM.
`COCC/C(=N\S(=O)(=O)Cc1cccc(F)c1)Nc1ccc(Oc2ccnc3cc(OC)c(OC)cc23)c(F)c1` showed an IC50 [1] of 2.14 µM, an IC50 [2] of 2.47 µM and an IC50 [3] of 3.52 µM. The IC50 [4] was 5.34 µM.
Compound `COc1cc2nccc(Oc3ccc(N/C(C)=N/S(=O)(=O)Cc4ccccc4)cc3F)c2cc1OC` has an IC50 [1] of 5.16 µM, an IC50 [2] of 5.85 µM and an IC50 [3] of 5.99 µM. It also gave an IC50 [4] of 9.29 µM.
`CCCCC/C(=N\S(=O)(=O)Cc1ccc(F)cc1)Nc1ccc(Oc2ncnc3ccsc23)c(F)c1` gave an IC50 [1] of 10.3 µM, an IC50 [2] of 11.2 µM and an IC50 [3] of 12.5 µM. For the same compound, the IC50 [4] was 16.8 µM.
`COc1cc2nccc(Oc3ccc(N/C(CC4CCCCC4)=N\S(=O)(=O)Cc4ccccc4)cc3F)c2cc1OC` was tested, and the IC50 [1] was 12.2 µM, the IC50 [2] was 14.5 µM and the IC50 [3] was 16.3 µM. For the same compound, the IC50 [4] was 20.4 µM.
`COc1cc2nccc(Oc3ccc(N/C(Cc4ccsc4)=N\S(=O)(=O)Cc4ccc(F)cc4)cc3F)c2cc1OC` showed an IC50 [1] of 10.1 µM, an IC50 [2] of 11.2 µM and an IC50 [3] of 11.9 µM. For the same compound, the IC50 [4] was 19.5 µM.
`CCCCC/C(=N\S(=O)(=O)Cc1ccc(F)cc1)Nc1ccc(Oc2ncnc3cc(OC)c(OC)cc23)c(F)c1` was tested, and the IC50 [1] was 18.6 µM, the IC50 [2] was 22.1 µM and the IC50 [3] was 23.4 µM. For the same compound, the IC50 [4] was 31.8 µM.
`COCC/C(=N\S(=O)(=O)Cc1ccc(Cl)c(Cl)c1)Nc1ccc(Oc2ccnc3cc(OCCCN4CCC(C)CC4)c(OC)cc23)c(F)c1` gave an IC50 [1] of 0.72 µM, an IC50 [2] of 0.88 µM and an IC50 [3] of 1.15 µM. The IC50 [4] was 1.98 µM.
`COc1cc2nccc(Oc3ccc(N/C(C)=N/S(=O)(=O)Cc4ccc(F)cc4)cc3F)c2cc1OC` showed an IC50 [1] of 3.76 µM, an IC50 [2] of 4.12 µM and an IC50 [3] of 4.55 µM. For the same compound, the IC50 [4] was 7.65 µM.
Compound `CCCCOc1cc2nccc(Oc3ccc(N/C(CCOC)=N/S(=O)(=O)Cc4ccc(Cl)cc4)cc3F)c2cc1OC` has an IC50 [1] of 2.56 µM, an IC50 [2] of 2.85 µM and an IC50 [3] of 3.05 µM. The IC50 [4] was 5.46 µM.
With `COCC/C(=N\S(=O)(=O)Cc1ccc(Cl)cc1)Nc1ccc(Oc2ccnc3cc(OC)c(OC)cc23)c(F)c1` the IC50 [1] was 0.62 µM, the IC50 [2] was 0.91 µM and the IC50 [3] was 1.05 µM. For the same compound, the IC50 [4] was 2.32 µM.
In the case of `COc1cc2nccc(Oc3ccc(N/C(Cc4ccsc4)=N\S(=O)(=O)Cc4ccccc4)cc3F)c2cc1OC`, the IC50 [1] is reported as 14.3 µM, the IC50 [2] is reported as 16.5 µM and the IC50 [4] is reported as 23.8 µM.
